Assay outcomes from PubChem BioAssay.
ERp5 inh = ERp5 (human) disulfide isomerase inhibition; Q15084; actives 0.05% (n = 350,000); inhibition, % at 9.99 µM; ERp5 insulin aggregation, absorbance 650 nm, 90 min;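 active = mean replicate inhibition above about 25%, with every replicate also reaching it, limit read from the data, passing the limit was not always enough; inconclusive = only one of those two criteria met; inactive = neither criterion met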
C2C12 statin = protects C2C12 myotubes from simvastatin toxicity | rescue of ATP level, % at 7.49 µM | ATP luminescence, 48 h; scaled: DMSO 0, geranylgeraniol control 100 | AID 602340 | actives 0.78% (n = 330,000);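 active = mean ATP rescue above about 67%, or every replicate alone reaching that limit, limit read from the data, passing the limit was not always enough; inconclusive = no clear call, values can overlap the other calls; inactive = mean under the limit and some replicate under it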;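 note: myotubes were challenged with 10 µM simvastatin during compound exposure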
DENV2 CPE = DENV2-induced cell death inhibition. DENV2-infected cells, cytopathic effect rescue, plate reader. CPE inhibition, % at 9.99 µM. actives 1.7% (n = 350,000). AID 651640; in the data active = CPE inhibition above about 20%, passing the limit was not always enough; inconclusive = no clear call, values can overlap the other calls; tested in BHK-21 cells;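 note: 0% = median of neutral control wells and 100% = median of positive control wells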
F508del corr = correctors of CFTR F508del function in bronchial epithelial cells | AID 720511 | CFBE cells, YFP halide quenching; stimulated with forskolin plus potentiator P3; % fluorescence drop versus neutral controls | actives 0.36% (n = 350,000) | activity (quench increase), % at 7.58 µM;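 active = mean added fluorescence quench of at least 8% versus neutral control, with both replicates also reaching 8%; inconclusive = only one of the mean or replicate conditions met; inactive = mean below 8% and not both replicates reaching 8%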;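 note: cells transiently co-express mutant CFTR-F508del with the halide-sensitive YFP; corrector assay measuring rescue of mutant channel to the surface after 24 h compound exposure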
PDI inh = PDI (human) enzyme inhibition; PDI insulin aggregation turbidity, A650, 90 min; inhibition, % at 10 µM; actives 0.052% (n = 350,000);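 active = mean inhibition across replicates of 30% or more, whatever share of single replicates reach that level; inconclusive = mean inhibition below 30% while every single replicate reaches 30%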
Target sequence (P07237 whole entry, looked up): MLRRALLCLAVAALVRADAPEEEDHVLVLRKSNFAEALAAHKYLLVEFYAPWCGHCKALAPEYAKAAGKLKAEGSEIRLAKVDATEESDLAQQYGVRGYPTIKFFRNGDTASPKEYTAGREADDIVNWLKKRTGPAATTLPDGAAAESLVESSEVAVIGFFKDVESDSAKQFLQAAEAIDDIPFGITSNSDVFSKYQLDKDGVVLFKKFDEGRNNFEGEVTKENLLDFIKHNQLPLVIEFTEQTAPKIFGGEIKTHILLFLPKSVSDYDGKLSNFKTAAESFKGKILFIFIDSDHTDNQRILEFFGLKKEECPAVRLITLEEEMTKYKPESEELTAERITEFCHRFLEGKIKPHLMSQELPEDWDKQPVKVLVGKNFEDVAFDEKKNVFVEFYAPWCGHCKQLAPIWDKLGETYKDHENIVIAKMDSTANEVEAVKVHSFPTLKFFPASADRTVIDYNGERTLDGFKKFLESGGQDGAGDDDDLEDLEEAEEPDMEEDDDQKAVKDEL
Cneo AK release = Cryptococcus neoformans lysis via adenylate kinase release | C. neoformans lysis, adenylate kinase release luminescence, 4 h; normalised: neutral wells 0, clomiphene wells 100 | lysis activity, % at 15 µM | actives 0.2% (n = 360,000);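 active = mean lysis activity across replicates of at least 80%, whatever share of replicates individually reach that level; inactive = mean lysis activity below 80%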
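Material – Cryptococcus neoformans yeast cells · Quantity – 5 × 10^6 yeast cells/mL · Buffer or medium – YPD medium · Compound – single dose · Timing – 4 h static compound exposure, 37 °C, read 1 h post-reagent · Signal – adenylate kinase release luminescence · Read-out basis – lysis from increased AK signal · Benchmarks – Clomiphene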
The depositor's hits bear a star; ? = inconclusive; nt = no result shown. Hits are enriched below; roughly 2.3% of the tested compounds scored in any of these assays.

SMILES	ERp5 inh	C2C12 statin	DENV2 CPE	F508del corr	PDI inh	Cneo AK release
C[C@H](CO)N1C[C@H](C)[C@@H](CN(C)Cc2ccc3c(c2)OCO3)Oc2ccc(NC(=O)Cc3ccccc3)cc2C1=O	1.0	-5.0	2.5	-1.4	nt	-3.5
Cc1cc2c(N=O)c(NO)ccc2[nH]1	nt	80.4*	nt	nt	-23.8	1.0
CCN1C/C(=C\c2cccc([N+](=O)[O-])c2)C(=O)/C(=C/c2cccc([N+](=O)[O-])c2)C1	1.7	nt	33.2*	1.0	6.1	0.4
Cc1nc(NCc2cccnc2)c2c3c(sc2n1)CCCC3	-2.8	nt	13.3	12.2*	-0.7	-3.7
Cc1onc(-c2ccccc2)c1C(=O)OCC(=O)Nc1ccc2c(c1)OCO2	nt	101.8*	nt	nt	-0.4	-0.1
CO[C@H]1CN(C)C(=O)c2ccc(NC(=O)C3CC3)cc2OC[C@@H](C)N(C(=O)c2ccncc2)C[C@@H]1C	5.1	-4.1	4.8	0.8	nt	-6.1
O=C(Nc1ccccc1Cl)NC1(C(=O)NCc2ccncc2)CCCCC1	0.8	-0.5	-0.3	0.6	13.0	0.0
O=C1CC(c2ccc3c(c2)OCO3)c2cc3c(cc2N1)OCCO3 (stereo not given)	nt	30.0	nt	nt	-6.9	-2.9
COc1ccc(S(=O)(=O)N(C)C[C@H]2Oc3c(NC(=O)CCCCCC(=O)Nc4ccccc4N)cccc3C(=O)N([C@H](C)CO)C[C@@H]2C)cc1	20.8	nt	4.4	-1.0	nt	nt
Cc1noc(C)c1NC(=O)N(C)C[C@@H]1Oc2ccc(NC(=O)NC(C)C)cc2CC(=O)N([C@@H](C)CO)C[C@@H]1C	?	-12.5	-4.2	-0.8	nt	106.4*
CC(C)C#Cc1cnc2c(c1)C(=O)N([C@@H](C)CO)C[C@@H](C)[C@H](CN(C)C(=O)c1ccccc1F)O2	32.2*	-43.4	-7.2	-3.4	nt	-2.6
C[C@@H]1CN([C@@H](C)CO)C(=O)c2cc(NC(=O)CCCN(C)C)ccc2O[C@@H](C)CCCCO[C@@H]1CN(C)S(=O)(=O)c1ccc(F)cc1	1.3	nt	43.5*	1.0	nt	-15.4
O=C1C(C=NCCCN2CCOCC2)=C(O)c2ccccc21	1.1	123.7*	nt	nt	-4.4	-0.3
C/C=C/c1ccc([C@H]2[C@@H](CO)N(CC3CCCC3)C23CN(S(=O)(=O)CC)C3)cc1	-3.6	nt	23.1*	-1.5	nt	nt
CCC(=O)N1[C@@H](C#N)[C@H](c2ccccc2-c2ccccc2)[C@@H]1CO	-8.1	nt	46.8*	-2.3	nt	nt
Cc1ccc(S(=O)(=O)C=CS(=O)(=O)c2ccc(C)cc2)cc1	31.5*	-22.8	10.8	-6.9	3.7	1.6
CC1(C)CC[C@]2(C(=O)O)CC[C@]3(C)C(=CC[C@@H]4[C@@]5(C)CC[C@H](O[C@@H]6O[C@H](C(=O)O)[C@@H](O)[C@H](O[C@@H]7OC[C@H](O)[C@H](O)[C@H]7O)[C@H]6O)C(C)(C)[C@@H]5CC[C@]43C)[C@@H]2C1	-0.8	-40.5	-1.9	-1.4	87.8*	-5.9
O=S(=O)(c1ccccc1)N1CCCCN2[C@H](CO)[C@@H](c3ccc(C#Cc4ccccc4)cc3)[C@@H]2C1	-4.8	nt	9.4	0.6	nt	-1.5
O=C(COC(=O)Cc1ccsc1)Nc1cccc(F)c1	7.2	2.2	15.2	16.4*	-0.7	0.4
Cc1noc(C)c1C(=O)OCC(=O)NCCc1ccc(Cl)cc1	nt	-0.3	nt	nt	35.4*	0.6
CN1CCC2CC1c1cc(-c3ccc(C(F)(F)F)cc3)ccc12 (stereo not given)	1.4	-9.9	21.3*	3.7	-9.6	1.0
C[C@H]1CN([C@@H](C)CO)C(=O)c2cc(NC(=O)Cn3cnnn3)ccc2O[C@H]1CN(C)Cc1ccc(C(=O)Nc2ccccc2N)cc1	-2.1	17.1	43.3*	-1.1	nt	3.1
C[C@@H]1CN([C@@H](C)CO)C(=O)c2cc(-c3ccccc3)cnc2O[C@H]1CN(C)C(=O)C1CCCCC1	-1.1	-10.3	50.8*	-0.7	nt	1.5
Cc1noc(C)c1NC(=O)Nc1ccc2c(c1)C(=O)N([C@@H](C)CO)C[C@H](C)[C@H](CN(C)Cc1ccc(C(F)(F)F)cc1)OCCCC[C@H](C)O2	0.8	nt	-7.8	0.1	nt	0.7
O=C1[C@H]2[C@@H](c3ccccc3)N[C@]3(CCCN(Cc4ccc(Cl)cc4)C3=O)[C@H]2C(=O)N1Cc1ccccc1	0.5	-5.4	44.2*	-3.7	3.0	-2.4
SMILES	ERp5 inh	C2C12 statin	DENV2 CPE	F508del corr	PDI inh	Cneo AK release
C[C@@H](NC(=O)C[C@H]1C[C@H]2c3cc(NC(=O)Nc4ccccc4F)ccc3O[C@H]2[C@H](CO)O1)c1ccccc1	0.8	13.9	7.1	3.4	nt	-0.6
COCC(=O)N(C)C[C@H]1Oc2cc(C3=CCCC3)ccc2S(=O)(=O)N([C@H](C)CO)C[C@H]1C	-5.4	8.8	-0.1	2.8	nt	-7.0
NC(=O)CC(NC(=O)Cc1ccc(Cl)cc1)c1ccc(NC2CC3CCC2C3)c([N+](=O)[O-])c1 (stereo not given)	-0.1	-14.0	8.2	1.6	5.4	6.8
C[C@H]1CN([C@@H](C)CO)C(=O)c2cccc(NC(=O)C3CCCCC3)c2O[C@@H]1CN(C)C(=O)Nc1ccc2c(c1)OCO2	1.2	11.2	58.1*	-3.7	nt	-1.7
CC(C)C(=O)Nc1cc(S(=O)(=O)N2CCOCC2)ccc1N1CCCCC1	-0.4	108.0*	-8.8	0.6	-2.0	-1.2
O=C(CSc1nnc(-c2ccncc2)n1Cc1ccco1)Nc1ccccc1Cl	nt	nt	nt	nt	-12.3	nt
Cc1ccc(-c2ccc3c(c2)O[C@H](CN(C)C(=O)CN(C)C)[C@@H](C)CN([C@H](C)CO)S3(=O)=O)cc1	6.2	13.6	9.2	-2.7	nt	11.1
O=C1C(C=NCCN2CCOCC2)=C(O)c2ccccc21	nt	8.2	nt	nt	-1.4	-6.0
O=C(C[C@H]1C=C[C@H](NC(=O)CN2CCOCC2)[C@H](CO)O1)NC1CCCCC1	1.2	10.7	4.2	0.1	nt	-2.8
O=C(C1CC1)N1CC[C@@H]2[C@H]1c1cc(-c3cccc(F)c3)ccc1N[C@@H]2CO	nt	-0.7	nt	1.2	nt	-8.4
Cc1noc(C)c1NC(=O)Nc1ccc2c(c1)C(=O)N([C@@H](C)CO)C[C@@H](C)[C@@H](CN(C)C(=O)Nc1cccc3ccccc13)O2	-0.1	?	15.1	-0.1	nt	-0.4
C[C@@H]1CCCCO[C@@H](CN(C)C(=O)NC2CCCCC2)[C@@H](C)CN([C@@H](C)CO)C(=O)c2cc(NS(=O)(=O)c3cccs3)ccc2O1	-1.6	-9.6	-3.6	0.1	nt	0.7
Cc1ccc(NC(=O)COC(=O)CNC(=O)C2CCCCC2)cc1S(=O)(=O)N(C)C	1.9	-1.1	-3.6	-2.6	-9.9	-6.4
C[C@H](CO)N1C[C@H](C)[C@@H](CN(C)C(=O)C2CCC2)Oc2cc(-c3ccc(C(=O)N(C)C)cc3)ccc2S1(=O)=O	-1.3	8.7	1.4	1.7	nt	-8.4
N#Cc1cccc(-c2ccc(C3[C@H]4CNC[C@@H]3N4C(=O)Nc3ccccc3F)cc2)c1 (stereo not given in full)	-1.4	nt	4.6	-0.9	nt	nt
COC(=O)[C@]12CCCCC=C1N(Cc1cccc3ccccc13)C(=O)[C@H](CC(=O)NCCC(C)C)C2	7.8	nt	109.3*	-0.1	nt	nt
O=C1N2CCCc3cccc(c32)C12Nc1ccccc1S2 (stereo not given)	nt	152.5*	nt	nt	-8.6	8.7
Clc1ccc2c(c1)-c1ccccc1C1=NCCN12	5.2	nt	-6.5	8.3*	-63.4	nt
Cc1noc(C)c1NC(=O)Nc1ccc2c(c1)C(=O)N([C@@H](C)CO)C[C@@H](C)[C@@H](CN(C)Cc1ccccc1)OCCCC[C@@H](C)O2	5.1	nt	88.8*	-0.8	nt	25.7
CCC1=C(OC(=O)N(CC)CC)N2C(=O)OC(=NCC(=O)OC)[C@]2(Cc2ccccc2)[C@H]2C1=CC[C@H]1C(=O)NC(=O)[C@H]12	10.1	7.0	23.3*	4.4	-1.0	2.4
